Source: ChEMBL document CHEMBL2417474, “Synthesis, antiproliferative and anti-inflammatory activities of some novel 6-aryl-2-(p-(methanesulfonyl)phenyl)-4,5-dihydropyridazi-3(2H)-ones” (Eur J Med Chem, 2013)

Tests used:
Rattus norvegicus [1] = assay: Antiinflammatory activity in Wistar rat assessed as inhibition of carrageenan-induced paw edema at 0.05 mmol/kg, po administered 30 mins prior challenge measured after 3 hrs; type: functional
How it was run: (§1)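 Wistar rats of either sex, 150–175 g, fasted 16 h, 6 per group. Dosed orally at 0.05 mmol/kg, suspended in 1% CMC in water (10 ml/kg). 30 min later, 0.1 ml of 1% carrageenan in saline injected subplantar into the left hind paw. Paw volume read by plethysmometer at 0, 3 and 5 h. % inhibition = (1 − Vt/Vc) × 100 against the vehicle group.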

Rattus norvegicus [2] = assay: Antiinflammatory activity in Wistar rat assessed as inhibition of carrageenan-induced paw edema at 0.05 mmol/kg, po administered 30 mins prior challenge measured after 5 hrs; type: functional; how it was run: as §1
HL-60(TB) = assay: Growth inhibition of human HL-60(TB) cells assessed as cell growth at 10 uM after 48 hrs by sulforhodamine B assay; type: functional; settings: HL-60, 48 h, read-out: Activity
Rattus norvegicus [3] = assay: Ulcerogenic activity in Wistar albino rat at 0.15 mmol/kg, po measured after 6 hrs; type: toxicity, organism-based; settings: in vivo
How it was run: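 Acute gastric ulcer test in Wistar rats (160–220 g) fasted 24 h, randomized into groups of six. Compound (0.15 mmol/kg) suspended in 1% w/v CMC in distilled water (10 ml/kg vehicle) was given orally, with vehicle and etoricoxib groups alongside. Animals were sacrificed under deep ether anesthesia 6 h after dosing.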

UO-31 = assay: Growth inhibition of human UO31 cells assessed as cell growth at 10 uM after 48 hrs by sulforhodamine B assay; type: functional; settings: UO-31, 48 h, read-out: Activity
How it was run: (§2)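 Single-dose NCI screen. Tumor lines were cultured in medium with 5% fetal calf serum and 2 mM L-glutamine, preincubated 24 h, then given compound in DMSO. After 48 h continuous exposure, cell growth was estimated by sulforhodamine B protein assay.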

NCI-H522 = assay: Growth inhibition of human NCI-H522 cells assessed as cell growth at 10 uM after 48 hrs by sulforhodamine B assay; type: functional; settings: NCI-H522, 48 h, read-out: Activity
[4] = Growth inhibition of human NCI-ADR-RES cells assessed as cell growth at 10 uM after 48 hrs by sulforhodamine B assay; type: functional; settings: read-out: Activity
NCI-H23 = assay: Growth inhibition of human NCI-H23 cells assessed as cell growth at 10 uM after 48 hrs by sulforhodamine B assay; type: functional; settings: NCI-H23, 48 h, read-out: Activity
K562 = assay: Growth inhibition of human K562 cells assessed as cell growth at 10 uM after 48 hrs by sulforhodamine B assay; type: functional; settings: K562, 48 h, read-out: Activity
MOLT-4 = assay: Growth inhibition of human MOLT4 cells assessed as cell growth at 10 uM after 48 hrs by sulforhodamine B assay; type: functional; settings: MOLT-4, 48 h, read-out: Activity
SR = assay: Growth inhibition of human SR cells assessed as cell growth at 10 uM after 48 hrs by sulforhodamine B assay; type: functional; settings: read-out: Activity; how it was run: as §2
MDA-MB-435 = assay: Growth inhibition of human MDA-MB-435 cells assessed as cell growth at 10 uM after 48 hrs by sulforhodamine B assay; type: functional; settings: MDA-MB-435, 48 h, read-out: Activity
RPMI-8226 = assay: Growth inhibition of human RPMI8226 cells assessed as cell growth at 10 uM after 48 hrs by sulforhodamine B assay; type: functional; settings: RPMI-8226, 48 h, read-out: Activity
[5] = Growth inhibition of human Hs 578T cells assessed as cell growth at 10 uM after 48 hrs by sulforhodamine B assay; type: functional; settings: read-out: Activity
OVCAR-3 = assay: Growth inhibition of human OVCAR3 cells assessed as cell growth at 10 uM after 48 hrs by sulforhodamine B assay; type: functional; settings: OVCAR-3, 48 h, read-out: Activity
[6] = Growth inhibition of human EKVX cells assessed as cell growth at 10 uM after 48 hrs by sulforhodamine B assay; type: functional; settings: read-out: Activity
T47D = assay: Growth inhibition of human T47D cells assessed as cell growth at 10 uM after 48 hrs by sulforhodamine B assay; type: functional; settings: read-out: Activity; how it was run: as §2
SF-295 = assay: Growth inhibition of human SF295 cells assessed as cell growth at 10 uM after 48 hrs by sulforhodamine B assay; type: functional; settings: SF-295, 48 h, read-out: Activity
CAKI-1 = assay: Growth inhibition of human CAKI-1 cells assessed as cell growth at 10 uM after 48 hrs by sulforhodamine B assay; type: functional; settings: CAKI-1, 48 h, read-out: Activity
SK-MEL-5 = assay: Growth inhibition of human SK-MEL-5 cells assessed as cell growth at 10 uM after 48 hrs by sulforhodamine B assay; type: functional; settings: SK-MEL-5, 48 h, read-out: Activity
MDA-MB-468 = assay: Growth inhibition of human MDA-MB-468 cells assessed as cell growth at 10 uM after 48 hrs by sulforhodamine B assay; type: functional; settings: MDA-MB-468, 48 h, read-out: Activity

SMILES	inhibition in vivo at 50 µmol/kg (Rattus norvegicus [1]) [%]	inhibition in vivo at 50 µmol/kg (Rattus norvegicus [2]) [%]	other results
CS(=O)(=O)c1ccc(N2N=C(c3ccc(Cl)c(Cl)c3)CCC2=O)cc1	26.6	34.2	–
CS(=O)(=O)c1ccc(N2N=C(c3ccc(O)c(Cl)c3)CCC2=O)cc1	43.3	55.2	growth at 10 µM (HL-60(TB)): 66.7%
Cc1ccc(O)c(C2=NN(c3ccc(S(C)(=O)=O)cc3)C(=O)CC2)c1	66.6	86.8	Activity (Rattus norvegicus [3]): Non-toxic; growth at 10 µM (UO-31): 70%
Cc1cc(C2=NN(c3ccc(S(C)(=O)=O)cc3)C(=O)CC2)ccc1O	26.6	60.5	–
CS(=O)(=O)c1ccc(N2N=C(c3ccccc3)CCC2=O)cc1	26.6	47.3	–
CS(=O)(=O)c1ccc(N2N=C(c3ccc(Cl)cc3)CCC2=O)cc1	26.6	36.8	growth at 10 µM (NCI-H522): 25.4%; growth at 10 µM [4]: 58.3%; growth at 10 µM (NCI-H23): 65.3%
CS(=O)(=O)c1ccc(N2N=C(c3ccc(Br)cc3)CCC2=O)cc1	10	31.5	–
CS(=O)(=O)c1ccc(N2N=C(c3ccc(F)cc3)CCC2=O)cc1	60	73.6	growth at 10 µM (K562): 41.8%; growth at 10 µM (MOLT-4): 44.7%
COc1ccc(C2=NN(c3ccc(S(C)(=O)=O)cc3)C(=O)CC2)cc1	46.7	68.4	growth at 10 µM (SR): 64%; growth at 10 µM (MDA-MB-435): 7.92%; growth at 10 µM (UO-31): 62.1%
CC(C)(C)c1ccc(C2=NN(c3ccc(S(C)(=O)=O)cc3)C(=O)CC2)cc1	50	68.4	growth at 10 µM (RPMI-8226): 69.6%; growth at 10 µM [5]: 70.7%
CS(=O)(=O)c1ccc(N2N=C(c3ccc(-c4ccccc4)cc3)CCC2=O)cc1	6.6	21	growth at 10 µM [5]: 64.6%; growth at 10 µM (OVCAR-3): 42.1%; growth at 10 µM [6]: 29.6%
CS(=O)(=O)c1ccc(N2N=C(c3ccc(Oc4ccccc4)cc3)CCC2=O)cc1	50	65.7	growth at 10 µM (T47D): 44.4%; growth at 10 µM (K562): 39.7%; growth at 10 µM (SF-295): 28.8%; growth at 10 µM (CAKI-1): 49.8%; growth at 10 µM [6]: 20.1%; growth at 10 µM (SK-MEL-5): 35.1%; growth at 10 µM (MDA-MB-468): 41.6%; growth at 10 µM (UO-31): 48.8%
COc1ccc(C2=NN(c3ccc(S(C)(=O)=O)cc3)C(=O)CC2)cc1OC	66.6	82.4	Activity (Rattus norvegicus [3]): Non-toxic
Cc1ccc(-c2ncc(Cl)cc2-c2ccc(S(C)(=O)=O)cc2)cn1 [ETORICOXIB]	83.3	86.8	–
